Publication PMC6210075 (ACS Omega, 2018)

Legend:
mouse sEH = target: T1, mouse sEH (Mus musculus, UniProt P34914); assay: sEH fluorescent inhibition assay, recombinant mouse sEH; assay type: biochemical
T1 sequence (P34914 1-554): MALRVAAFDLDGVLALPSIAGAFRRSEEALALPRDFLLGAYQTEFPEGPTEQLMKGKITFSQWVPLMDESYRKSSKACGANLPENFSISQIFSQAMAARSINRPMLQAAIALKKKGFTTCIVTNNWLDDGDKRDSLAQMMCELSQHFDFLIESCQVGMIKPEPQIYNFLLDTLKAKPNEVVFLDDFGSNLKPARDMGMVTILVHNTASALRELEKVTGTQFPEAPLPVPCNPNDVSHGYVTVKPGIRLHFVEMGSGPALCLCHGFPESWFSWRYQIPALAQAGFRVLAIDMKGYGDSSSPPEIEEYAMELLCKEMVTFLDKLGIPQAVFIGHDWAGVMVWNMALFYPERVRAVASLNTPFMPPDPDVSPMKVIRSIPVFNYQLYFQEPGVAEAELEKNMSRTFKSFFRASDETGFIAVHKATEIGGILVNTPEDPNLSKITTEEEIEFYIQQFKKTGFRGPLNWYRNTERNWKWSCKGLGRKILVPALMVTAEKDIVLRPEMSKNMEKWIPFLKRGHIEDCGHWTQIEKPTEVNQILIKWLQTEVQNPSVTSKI

human sEH = target: T2, human sEH (Homo sapiens, UniProt P34913); assay: sEH fluorescent inhibition assay; assay type: biochemical
T2 sequence (P34913 1-555): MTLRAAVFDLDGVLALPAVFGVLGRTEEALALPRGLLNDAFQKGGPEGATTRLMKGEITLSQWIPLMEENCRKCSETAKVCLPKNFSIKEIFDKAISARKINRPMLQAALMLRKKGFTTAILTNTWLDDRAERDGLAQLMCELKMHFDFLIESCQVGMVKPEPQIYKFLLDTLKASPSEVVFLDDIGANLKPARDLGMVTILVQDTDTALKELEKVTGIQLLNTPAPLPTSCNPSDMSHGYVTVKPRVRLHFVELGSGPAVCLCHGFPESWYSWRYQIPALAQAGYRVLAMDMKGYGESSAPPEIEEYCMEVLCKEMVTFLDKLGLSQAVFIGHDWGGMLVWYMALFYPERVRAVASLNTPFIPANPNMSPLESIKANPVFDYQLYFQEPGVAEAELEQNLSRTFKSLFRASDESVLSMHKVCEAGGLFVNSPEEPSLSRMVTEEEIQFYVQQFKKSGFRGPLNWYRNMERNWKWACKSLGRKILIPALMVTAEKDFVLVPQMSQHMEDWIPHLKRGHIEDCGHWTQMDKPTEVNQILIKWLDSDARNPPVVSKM

human FAAH = target: T3, human FAAH (Homo sapiens, UniProt O00519); assay: Ki and kinact determination on FAAH; assay type: biochemical
T3 sequence (O00519 1-579): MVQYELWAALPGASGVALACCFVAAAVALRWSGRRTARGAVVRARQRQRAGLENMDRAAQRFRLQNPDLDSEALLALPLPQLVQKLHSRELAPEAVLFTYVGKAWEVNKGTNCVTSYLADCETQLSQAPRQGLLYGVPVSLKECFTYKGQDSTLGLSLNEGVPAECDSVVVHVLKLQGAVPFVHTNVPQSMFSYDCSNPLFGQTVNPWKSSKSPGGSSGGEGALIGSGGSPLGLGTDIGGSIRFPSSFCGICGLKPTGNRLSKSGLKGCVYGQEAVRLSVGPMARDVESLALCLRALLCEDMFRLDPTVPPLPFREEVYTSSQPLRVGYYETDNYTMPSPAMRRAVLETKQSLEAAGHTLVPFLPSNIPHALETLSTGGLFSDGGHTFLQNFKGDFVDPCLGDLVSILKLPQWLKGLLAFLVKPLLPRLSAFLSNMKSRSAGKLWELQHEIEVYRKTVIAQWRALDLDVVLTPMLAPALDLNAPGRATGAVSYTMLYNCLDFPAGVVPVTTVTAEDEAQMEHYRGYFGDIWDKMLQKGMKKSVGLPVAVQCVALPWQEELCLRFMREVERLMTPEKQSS
Summary of the method: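 Crude baculovirus-expressed recombinant FAAH (High Five cell S9 fraction in 50 mM Tris/HCl pH 8.0, 1 mM CHAPS, 10% glycerol). OMP (100 μM final) was mixed with a range of test compound concentrations and held 5 min at 37 °C.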

rat FAAH = target: T4, rat FAAH (Rattus norvegicus, UniProt P97612); assay: FAAH fluorescent inhibition assay, rat brain microsomes; assay type: biochemical
T4 sequence (P97612 1-579): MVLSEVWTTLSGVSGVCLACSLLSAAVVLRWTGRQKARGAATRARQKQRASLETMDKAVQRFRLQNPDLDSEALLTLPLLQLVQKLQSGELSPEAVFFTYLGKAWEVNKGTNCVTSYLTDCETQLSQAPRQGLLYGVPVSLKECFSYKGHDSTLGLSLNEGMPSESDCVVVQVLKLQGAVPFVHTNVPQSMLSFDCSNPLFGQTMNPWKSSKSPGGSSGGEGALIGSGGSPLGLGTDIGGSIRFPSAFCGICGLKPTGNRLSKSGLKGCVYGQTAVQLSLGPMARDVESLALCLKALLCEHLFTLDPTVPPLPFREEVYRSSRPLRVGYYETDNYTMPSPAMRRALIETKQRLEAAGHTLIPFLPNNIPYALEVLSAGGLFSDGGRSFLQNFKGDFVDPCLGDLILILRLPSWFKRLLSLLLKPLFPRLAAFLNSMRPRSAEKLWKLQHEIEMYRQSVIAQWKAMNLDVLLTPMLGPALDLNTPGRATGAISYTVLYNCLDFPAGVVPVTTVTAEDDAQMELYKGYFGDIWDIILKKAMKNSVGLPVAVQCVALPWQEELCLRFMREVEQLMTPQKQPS
Summary of the method: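 Rat brain microsomes: tissue homogenized in 20 mM phosphate (pH 7.4, 5 mM EDTA), spun at 9000g for 20 min, then 100 000g for 1 h, and stored at −80 °C. OMP (100 μM final) in 0.1 M sodium phosphate pH 8, 0.1 mg/mL BSA, 2% DMSO, 37 °C. Fluorescence (ex 303/em 394 nm) read every 30 s for 10 min. No-enzyme background subtracted. IC50 from linear regression of log[I] vs % remaining activity; triplicates.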

serine hydrolases = assay: Activity-based protein profiling; assay type: biochemical, mouse; conditions: mouse liver tissue homogenate, inhibitor 20 µM
[1] = FAAH IC50 (60 min pre-incubation), 60 min pre-incubation

| SMILES | IC50 (mouse sEH) [nM] | difference in potency on sEH (human sEH; compared to 11) [fold] | Ki (human FAAH) [nM] | kinact (human FAAH) [s⁻¹] | kinact/KI (human FAAH) [M⁻¹ s⁻¹] | IC50 (rat FAAH; FAAH IC50 (5 min pre-incubation), 5 min pre-incubation) [nM] | IC50 (rat FAAH; [1]) [nM] | other serine hydrolase bands (ABPP) (serine hydrolases) | IC50 (human sEH) [nM] |
| --- | --- | --- | --- | --- | --- | --- | --- | --- | --- |
| O=C(Nc1ccc(C(F)(F)F)cc1F)N1CCC(Cc2cccc(Oc3ccc(C(F)(F)F)cn3)c2)CC1 [compound 18] | 360 | < 3 | 24 | 0.000283 | 700000 | > 10000 | 1100 | neither 11, 13, 14, 18, nor PF-3845 had any effect on the intensity of other bands |  |
| O=C(Nc1cccnc1)N1CCC(Cc2cccc(Oc3ccc(C(F)(F)F)cn3)c2)CC1 [PF-3845, reference compound] | 1200 |  | 3.5 |  |  |  | 0.2 | neither 11, 13, 14, 18, nor PF-3845 had any effect on the intensity of other bands | 12000 |
